# Assay results as given in ChEMBL document CHEMBL5505959, “Identification of 4-amino-2-Pyridones as new potent PCSK9 inhibitors: From phenotypic hit discovery to in vivo tolerability” (Eur J Med Chem, 2024).
# Activity calls are given as the source filed them. The calls are words filed in the database; no cut-off is given here.
# Columns and labels:
# HepG2 [1] = assay: Downregulation of mature PCSK9 level in human HepG2 cells by Western blot analysis; assay type: functional, cell-based
# Method in brief: (§1)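 HepG2 cells were treated overnight or for 24 h, alone or with simvastatin 40 μM. Lysates (1 % NP-40, 150 mM NaCl, 50 mM Tris-HCl pH 7.5) were loaded at 25 µg protein on 4–20 % SDS-PAGE. Blots were probed for proPCSK9, mature PCSK9 and LDLR, and densitometry was normalized to β-actin or GAPDH. Mean ± SD of three independent experiments.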
# HepG2 [2] = assay: Induction of LDLR expression in human HepG2 cells by Western blot analysis; assay type: functional, cell-based; method in brief: as §1
# HepG2 [3] = assay: Downregulation of proPCSK9 level in human HepG2 cells by Western blot analysis; assay type: functional, cell-based; method in brief: as §1
# HepG2 [4] = assay: Cytotoxicity against human HepG2 cells assessed as reduction in cell viability at 5 uM measured after 24 hrs by SRB assay relative to control; assay type: functional
# Method in brief: (§2)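 HepG2 seeded 8000 cells/well in complete MEM; next day medium replaced with 0.4 % FBS medium containing compound or DMSO control. Viability was read by sulforhodamine B assay after 24 h, with absorbance at 570 nm. Dose-response series used 6.25, 12.5, 25, 50 or 100 μM; newer analogues were tested at a fixed 5 μM. Data are mean ± SD of three independent experiments.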
# [5] = Induction of LDLR expression in human HepG2 cells by measuring fold increase by Western blot analysis; assay type: functional; method in brief: as §1
# HepG2 [6] = assay: Effect on proPCSK9 expression in human HepG2 cells by Western blot analysis; assay type: functional, cell-based; method in brief: as §1
# [7] = Toxicity in C57BL/6 mouse assessed as reduction in ALT plasma level at 40 mg/kg, sc measured after 7 days by ELISA method; assay type: organism-based; details: in vivo, 168 h, time 7 day
# Method in brief: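 Male C57BL/6J mice, 3 months old, dosed subcutaneously at 40 mg/kg daily for seven days in Transcutol. Killed under isoflurane 6 h after the final dose. Retro-orbital blood taken into EDTA and spun at 3000 rpm, 4 °C, 10 min. Plasma ALT measured by ELISA kit. Mean ± SEM, n = 5–6 per group.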
# HepG2 [8] = assay: Downregulation of PCSK9 mRNA level in human HepG2 cells by qRT-PCR analysis; assay type: functional, cell-based; details: dose 6.25-25 µM
# Method in brief: (§3)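 Total RNA was taken from treated HepG2 cells for RT-qPCR of PCSK9, FAS and HMG-CoA reductase. Cycling was 50 °C 10 min, 95 °C 2 min, then 40 cycles of 95 °C 5 s and 60 °C 10 s. Relative quantification used ΔΔCt against 18S, corrected for primer efficiency. Mean ± SD of three independent experiments.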
# HepG2 [9] = assay: Downregulation of mature PCSK9 protein expression in human HepG2 cells at 6.25 uM by Western blot analysis; assay type: functional, cell-based; method in brief: as §1
# HepG2 [10] = assay: Inhibition of basal PCSK9 activity in human HepG2 cells at 6.25 to 12.5 uM incubated for 24 hrs by luciferase assay; assay type: functional, cell-based; details: dose 6.25-12.5 µM
# Method in brief: (§4)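 HepG2 cells were seeded at 8 × 10⁵ per well and transiently transfected with pGL3-PCSK9-D4 (−440 to −94 region), or with SRE- or HNF-mutant constructs. At 48 h post-transfection, cells were treated 24 h with compound or simvastatin 5 μM. Promoter activity was read as luciferase luminescence.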
# [11] = Downregulation of simvastatin induced PCSK9 expression in human HepG2 cells at 12.5 uM by Western blot analysis relative to control; assay type: functional; method in brief: as §1
# [12] = Downregulation of extracellular PCSK9 level in human HepG2 cells at 6.25 to 12.5 uM under conditioned media by ELISA method relative to control; assay type: functional; details: dose 6.25-12.5 µM
# Method in brief: (§5)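 Secreted PCSK9 was measured in HepG2 conditioned media with a human PCSK9 DuoSet sandwich ELISA. Media were centrifuged at 15000 rpm for 10 min and diluted before reading absorbance at 450 nm. Values were normalized to HepG2 total protein content. Mean ± SD of three independent experiments.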
# HepG2 [13] = assay: Effect on FAS mRNA level in human HepG2 cells at 6.25 to 25 uM by qRT-PCR analysis; details: dose 6.25-25 µM
# HepG2 [14] = assay: Effect on HMG-CoA reductase mRNA level in human HepG2 cells at 50 to 100 uM by qRT-PCR analysis; assay type: functional, cell-based; details: dose 50-100 µM; method in brief: as §3
# [15] = Downregulation of PCSK9 expression in human HepG2 cells at 6.25 to 12.5 uM by Western blot analysis relative to control; assay type: functional; details: dose 6.25-12.5 µM; method in brief: as §1
# HepG2 [16] = assay: Effect on HMG-CoA reductase mRNA level in human HepG2 cells at 6.25 to 25 uM by qRT-PCR analysis; assay type: functional, cell-based; details: dose 6.25-25 µM; method in brief: as §3
# HepG2 [17] = assay: Inhibition of simvastatin induced PCSK9 activation in human HepG2 cells at 6.25 to 12.5 uM incubated for 24 hrs by luciferase assay; assay type: functional, cell-based; details: dose 6.25-12.5 µM; method in brief: as §4
# HepG2 [18] = assay: Inhibition of PCSK9 transcription activity in human HepG2 cells harbouring FLAG tagged PCSK9 at 6.25 to 12.5 uM incubated for 24 hrs by luciferase assay; assay type: functional, cell-based; details: dose 6.25-12.5 µM
# [19] = Downregulation of proPCSK9 protein expression in human HepG2 cells at 12.5 uM by Western blot analysis relative to control; assay type: functional; method in brief: as §1
# [20] = Downregulation of mature PCSK9 protein expression in human HepG2 cells at 12.5 uM by Western blot analysis relative to control; assay type: functional; method in brief: as §1
# HepG2 [21] = assay: Induction of LDLR expression in human HepG2 cells at 6.25 incubated for 24 hrs in presence of simvastatin by Western blot analysis; assay type: functional, cell-based; method in brief: as §1
# HepG2 [22] = assay: Downregulation of proPCSK9 protein expression in human HepG2 cells at 6.25 uM by Western blot analysis; assay type: functional, cell-based; method in brief: as §1
# HepG2 [23] = assay: Inhibition of PCSK9 promotor activity in human HepG2 cells harbouring pGL3-PCSK9-SRE mutant at 6.25 to 12.5 uM incubated for 24 hrs by luciferase assay; assay type: functional, cell-based; details: dose 6.25-12.5 µM; method in brief: as §4
# HepG2 [24] = assay: Downregulation of PCSK9 level in human HepG2 cells at 6.25 to 12.5 uM under conditioned media by ELISA method; assay type: functional, cell-based; details: dose 6.25-12.5 µM; method in brief: as §5
# HepG2 [25] = assay: Inhibition of PCSK9 promotor activity in human HepG2 cells harbouring pGL3-PCSK9-HNF mutant at 6.25 to 12.5 uM incubated for 24 hrs by luciferase assay; assay type: functional, cell-based; details: dose 6.25-12.5 µM; method in brief: as §4
# HepG2 [26] = assay: Downregulation of PCSK9 protein level in human HepG2 cells at 5 uM by Western blot analysis; assay type: functional, cell-based; method in brief: as §1
# HepG2 [27] = assay: Cytotoxicity against human HepG2 cells assessed as reduction in cell viability at 6 to 100 uM measured after 24 hrs by SRB assay; assay type: functional, cell-based; details: dose 6-100 µM; method in brief: as §2
# HepG2 [28] = assay: Downregulation of PCSK9 mRNA level in human HepG2 cells at 6 to 25 uM by qRT-PCR analysis; assay type: functional, cell-based; details: dose 6-25 µM; method in brief: as §3
# HepG2 [29] = assay: Downregulation of simvastatin induced PCSK9 expression in human HepG2 cells measured after 24 hrs by Western blot analysis; assay type: functional, cell-based; method in brief: as §1
# HepG2 [30] = assay: Cytotoxicity against human HepG2 cells assessed as reduction in cell viability at 100 uM measured after 24 hrs by SRB assay; assay type: functional, cell-based; method in brief: as §2
# HepG2 [31] = assay: Cytotoxicity against human HepG2 cells assessed as reduction in cell viability at 25 uM measured after 24 hrs by SRB assay; assay type: functional, cell-based; method in brief: as §2
# HepG2 [32] = assay: Downregulation of PCSK9 mRNA level in human HepG2 cells at 25 uM by qRT-PCR analysis; assay type: functional, cell-based; method in brief: as §3
# HepG2 [33] = assay: Cytotoxicity against human HepG2 cells assessed as reduction in cell viability at 50 to 100 uM measured after 24 hrs by SRB assay; assay type: functional, cell-based; details: dose 50-100 µM; method in brief: as §2
compound,measurement,setting,value
CCCCCNc1cc(C)n(Cc2ccc(OC)cc2)c(=O)c1,Activity,HepG2 [1],Active
same,Activity,HepG2 [2],inactive
same,Activity,HepG2 [3],Active
CCCCCNc1cc(C)n(Cc2ccc(C(F)(F)F)cc2)c(=O)c1,Activity,HepG2 [4],>95%
Cc1cc(NCc2ccc(C(F)(F)F)cc2)cc(=O)n1CC(C)C,Activity,HepG2 [4],>95%
Cc1cc(NCc2ccc(CCC(C)C)cc2)cc(=O)n1Cc1ccc(CCC(C)C)cc1,fold change (FC),[5],3
same,Activity,HepG2 [6],inactive
same,Activity,HepG2 [4],>95%
Cc1cc(C(=O)C2=C(O)C(=O)N(CCCN3CCOCC3)C2c2ccncc2)ccc1OCc1ccccc1 (configuration not stated),Activity,[7],Non-Toxic
CCCCCn1c(C)cc(NCc2ccccc2)cc1=O,Activity,HepG2 [4],>95%
Cc1cc(NC2CCCC2)cc(=O)n1Cc1ccc(C(F)(F)F)cc1,Activity,HepG2 [4],>95%
CCCCCn1c(C)cc(NCc2ccc(C(F)(F)F)cc2)cc1=O,Activity,HepG2 [4],>95%
CCCCCNc1cc(C)n(Cc2ccc(Cl)cc2)c(=O)c1,Activity,HepG2 [8],Dose-Dependent Effect
same,Activity,HepG2 [9],inactive
same,inhibition,HepG2 [10],inactive
same,Activity,[11],100%
same,Activity,[12],35.8%
same,Activity,HepG2 [13],inactive
same,Activity,HepG2 [14],Active
same,Activity,[15],65%
same,Activity,HepG2 [16],inactive
same,inhibition,HepG2 [17],Active
same,inhibition,HepG2 [18],inactive
same,Activity,[19],100%
same,Activity,[20],100%
same,Activity,HepG2 [21],Active
same,Activity,HepG2 [22],inactive
same,inhibition,HepG2 [23],inactive
same,Activity,HepG2 [24],Active
same,inhibition,HepG2 [25],inactive
COc1ccc(CNc2cc(C)n(Cc3ccc(OC)c(OC)c3)c(=O)c2)cc1OC,Activity,HepG2 [4],>95%
COc1cccc(CNc2cc(C)n(Cc3cccc(OC)c3OC)c(=O)c2)c1OC,Activity,HepG2 [4],>95%
Cc1cc(NCc2ccc(Cl)cc2)cc(=O)n1Cc1ccc(Cl)cc1,Activity,HepG2 [4],>95%
CCCCCNc1cc(C)n(Cc2cccc(OC)c2OC)c(=O)c1,Activity,HepG2 [4],>95%
Cc1cc(NCCC(C)C)cc(=O)n1Cc1ccccc1,Activity,HepG2 [4],>95%
CCCCCn1c(C)cc(NCc2ccc(Cl)cc2)cc1=O,Activity,HepG2 [26],Active
same,Activity,HepG2 [27],inactive
same,Activity,HepG2 [28],Active
Cc1cc(NCc2ccc(Cl)cc2)cc(=O)n1CCC(C)C,Activity,HepG2 [4],>95%
CC(=O)N(Cc1ccc(C(F)(F)F)cc1)c1cc(C)n(Cc2ccc(C(F)(F)F)cc2)c(=O)c1,Activity,HepG2 [4],>95%
CCC(C)(C)C(=O)O[C@H]1C[C@@H](C)C=C2C=C[C@H](C)[C@H](CC[C@@H]3C[C@@H](O)CC(=O)O3)[C@H]21,Activity,HepG2 [29],inactive
CCCCCN(C(C)=O)c1cc(C)n(Cc2ccc(C(F)(F)F)cc2)c(=O)c1,Activity,HepG2 [4],>95%
CCCCCNc1cc(C)n(CCCCC)c(=O)c1,Activity,HepG2 [30],Active
same,Activity,HepG2 [26],Active
same,Activity,HepG2 [28],Active
CCCCCNc1cc(C)n(Cc2ccccc2)c(=O)c1,Activity,HepG2 [4],>95%
COc1ccc(Cn2c(C)cc(NC3CCCC3)cc2=O)cc1,Activity,HepG2 [4],>95%
COc1ccc(CNc2cc(C)n(Cc3ccc(OC)cc3)c(=O)c2)cc1,Activity,HepG2 [4],>95%
Cc1cc(NCCc2ccccc2)cc(=O)n1Cc1ccc(Cl)cc1,Activity,HepG2 [31],inactive
same,Activity,HepG2 [32],Active
same,Activity,HepG2 [33],Active
Cc1cc(NCc2ccccc2)cc(=O)n1CCC(C)C,Activity,HepG2 [4],>95%
